Measured values published in article PMC3961564 (The Journal of investigative dermatology, 2013).

Key:
[1] = target: FN668-704, second half of anastellin, with cysteine at the C-terminus (human); assay: radioligand binding
P3 (FN1853-1877) (human) = assay: radioligand binding
P4 (FN2043-2076) (human) = assay: radioligand binding
[2] = target: anastellin (FN630-704) with a Cys-tag at the C-terminus (human); assay: radioligand binding
FN-null fibroblasts = assay: FN-null cell survival on CBD/14 with peptide in solution; format: cell-based, mouse; conditions: serum-free DMEM, 1nM PDGF-BB, 3d, viable cells counted
Method in brief: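 Mouse FN-null fibroblasts were maintained in DMEM with 10% FBS. 96-well plates were precoated with 0.125μM GST-tagged CBD/14, blocked with 2% BSA for 2h and washed. Cells were seeded at 4,000/well for 4h at 37°C in serum-free DMEM, and BSA medium with soluble test compound ±1nM PDGF-BB was added. After 3d at 37°C, viable spread cells were counted in five 10x fields in three replicate wells (mean ± SD, n=15).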

cell growth = conditions: RWRPK by itself; ref Hocking et al., 2008; cited from earlier work
[3] = target: Recombinant PDGF-BB (platelet-derived growth factor-BB) (UniProt P01127); assay: SPR
Sequence of Recombinant PDGF-BB (platelet-derived growth factor-BB) (P01127 82-190): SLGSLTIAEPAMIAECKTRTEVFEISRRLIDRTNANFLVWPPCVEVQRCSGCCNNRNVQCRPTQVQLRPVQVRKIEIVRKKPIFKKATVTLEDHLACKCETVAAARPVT

[4] = target: 125I-PDGF-BB (125I-radiolabeled platelet-derived growth factor-BB) (UniProt P01127 82-190, 125I label (site not stated)); assay: radioligand binding
Sequence of 125I-PDGF-BB (125I-radiolabeled platelet-derived growth factor-BB) (UniProt P01127 82-190, 125I label (site not stated)) (P01127 82-190): as above

125I-PDGF-BB (125I-radiolabeled platelet-derived growth factor-BB) (from UniProt P01127 82-190) (ligand)
Kd [1]: 80 nM | Kd (P3 (FN1853-1877) (human)): 87 nM | Kd (P4 (FN2043-2076) (human)): 56 nM | Kd [2]: 90 nM

QPSHISKYILRWRPK [Peptide P5]
FN-null cell survival on CBD/14, peptide in solution (FN-null fibroblasts): promoted PDGF-BB survival signals

QWNAPQPSHISKYILRWRPK [Peptide P11]
FN-null cell survival on CBD/14, peptide in solution (FN-null fibroblasts): promoted PDGF-BB survival signals

RWRPK
FN-null cell survival on CBD/14, peptide in solution (FN-null fibroblasts): does not collaborate with PDGF-BB | Cell growth (cell growth): inhibits cell growth

anastellin (FN630-704) with a Cys-tag at the C-terminus (domain or fragment)
Kd [3]: 22.9 nM

B1: P1 (FN634-658) (peptide)
peptide: QPSHISKYILRWRPKNSVGRWKEAT
Kd [4]: 250 nM

B2: P2 (FN680-704) (peptide)
peptide: QLISHQQYGHQEVTRFDFTTTSTST
Kd [4]: 110 nM
